Assay results: ChEMBL document CHEMBL1255422, “Novel FKS mutations associated with echinocandin resistance in Candida species” (Antimicrob Agents Chemother, 2010)
Values after ≈ are worked out from the molar mass of the structure shown. Numbered stars: 1 amine (or outer) side, 2 acyl side, 3 side chain; on linkers, the order of the positions; unused ones are H or OH. Bridge positions count the residues as written; N and C are the ends. Square brackets hold non-standard residues; d marks the D form. Peptide text beside a SMILES is read from it. * marks the point of attachment. hTyr(3S-OH,4S-OH,3'-OSO3H) = N[C@H](C(=O)O)[C@H](O)[C@@H](O)c1ccc(O)c(OS(=O)(=O)O)c1; pTerphenylCO(4''-OnC5H11) = CCCCCOc1ccc(-c2ccc(-c3ccc(C(=O)*)cc3)cc2)cc1; Orn(4R-OH,5R-OH) = O=C([C@H](C[C@@H](O)[C@@H](O)N[*:3])N[*:1])[*:2]; hTyr(3S-OH,4S-OH) = N[C@H](C(=O)O)[C@H](O)[C@@H](O)c1ccc(O)cc1; Pro(3S-OH,4S-Me) = C[C@H]1CN[C@H](C(=O)O)[C@H]1O; X1 = CCCCCOc1ccc(-c2cc(-c3ccc(C(=O)*)cc3)no2)cc1; Gln(3R-OH) = NC(=O)C[C@@H](O)[C@H](N)C(=O)O; Hyp = O=C(O)[C@@H]1C[C@@H](O)CN1

Columns and labels:
Candida tropicalis [1] = assay: Antifungal activity against wild type Candida tropicalis ATCC 750; format: functional
Summary of the method: (§1)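 Whole-cell MIC testing of clinical isolates alongside reference strains. Each MIC is the geometric mean of three repetitions.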

Candida tropicalis [2] = assay: Antifungal activity against Candida tropicalis CT-C1 harboring FKS1 T227C mutant gene; format: functional; summary of the method: as §1
Nakaseomyces glabratus [3] = assay: Antifungal activity against wild type Candida glabrata ATCC 90030; format: functional
Summary of the method: (§2)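 MIC by broth dilution. The reported value is the geometric mean of three repetitions. Clinical isolates were tested alongside reference strains C. glabrata ATCC 90030, C. tropicalis ATCC 750, C. albicans ATCC 90028, 205 and 177.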

Nakaseomyces glabratus [4] = assay: Antifungal activity against Candida glabrata CG-C2 harboring FKS1 T1885C mutant gene; format: functional; summary of the method: as §1
Nakaseomyces glabratus [5] = assay: Antifungal activity against Candida glabrata CG-C3 harboring FKS2 T1987C mutant gene; format: functional; summary of the method: as §1
Candida albicans [6] = assay: Antifungal activity against wild type Candida albicans ATCC 90028; format: functional; summary of the method: as §1
Candida albicans [7] = assay: Antifungal activity against Candida albicans 177 harboring FKS1 T1922C mutant gene; format: functional; summary of the method: as §1
Candida albicans [8] = assay: Antifungal activity against Candida albicans 205 harboring FKS1 T1933C mutant gene; format: functional; summary of the method: as §1
[9] = Inhibition of Candida tropicalis ATCC 750 wild type FKS
Summary of the method: (§3)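 1,3-β-d-glucan synthase complexes were isolated from each strain and titrated against echinocandin to generate inhibition curves. IC50 was taken from the inhibition kinetics and given as the arithmetic mean of three repetitions.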

[10] = Inhibition of Candida tropicalis CT-C1 FKS1 T227C mutant; summary of the method: as §3
[11] = Inhibition of Candida glabrata CG-C2 FKS1 T1885C mutant; set-up: species or system Nakaseomyces glabratus; summary of the method: as §3
[12] = Inhibition of Candida glabrata CG-C3 FKS2 T1987C mutant; set-up: species or system Nakaseomyces glabratus; summary of the method: as §3
[13] = Inhibition of Candida albicans ATCC 90028 wild type FKS; summary of the method: as §3
[14] = Inhibition of Candida albicans 177 FKS1 T1922C mutant; summary of the method: as §3
[15] = Inhibition of Candida albicans 205 FKS1 T1933C mutant; summary of the method: as §3
[16] = Inhibition of Candida glabrata CG-C2 FKS
[17] = Inhibition of Candida glabrata CG-C3 FKS
Nakaseomyces glabratus [18] = assay: Antifungal activity against Candida glabrata clinical isolate by broth dilution assay; format: functional; summary of the method: as §2
Candida tropicalis [19] = assay: Antifungal activity against Candida tropicalis clinical isolate by broth dilution assay; format: functional; summary of the method: as §2
[20] = Inhibition of Candida glabrata ATCC 90030 wild type FKS; set-up: species or system Nakaseomyces glabratus; summary of the method: as §3
Nakaseomyces glabratus [21] = assay: Antifungal activity against Candida glabrata clinical isolate assessed as percent isolates by broth dilution assay
Candida tropicalis [22] = assay: Antifungal activity against Candida tropicalis clinical isolate assessed as percent isolates by broth dilution assay
[23] = Inhibition of Candida tropicalis CT-C1 FKS

Row | Structure (SMILES) | MIC (Candida tropicalis [1]) [µg/mL] | MIC (Candida tropicalis [2]) [µg/mL] | MIC (Nakaseomyces glabratus [3]) [µg/mL] | MIC (Nakaseomyces glabratus [4]) [µg/mL] | MIC (Nakaseomyces glabratus [5]) [µg/mL] | MIC (Candida albicans [6]) [µg/mL] | MIC (Candida albicans [7]) [µg/mL] | MIC (Candida albicans [8]) [µg/mL] | IC50 [9] [µg/mL] | IC50 [10] [µg/mL] | IC50 [11] [µg/mL] | IC50 [12] [µg/mL] | IC50 [13] [µg/mL] | IC50 [14] [µg/mL] | IC50 [15] [µg/mL] | IC50 [20] [µg/mL] | also measured
1 | CCCCCOc1ccc(-c2ccc(-c3ccc(C(=O)N[C@H]4C[C@@H](O)[C@@H](O)NC(=O)[C@@H]5[C@@H](O)[C@@H](C)CN5C(=O)[C@H]([C@@H](C)O)NC(=O)[C@H]([C@H](O)[C@@H](O)c5ccc(O)cc5)NC(=O)[C@@H]5C[C@@H](O)CN5C(=O)[C@H]([C@@H](C)O)NC4=O)cc3)cc2)cc1 [ANIDULAFUNGIN] ({pTerphenylCO(4''-OnC5H11)}-[Orn(4R-OH,5R-OH)]T[Hyp][hTyr(3S-OH,4S-OH)]T[Pro(3S-OH,4S-Me)]; lactam 1-C) | 0.06 (≈ 0.0526 µM) | 1 (≈ 0.877 µM) | < 0.03 | 4 (≈ 3.51 µM) | 8 (≈ 7.02 µM) | 0.03 (≈ 0.0263 µM) | 0.83 (≈ 0.728 µM) | 1.33 (≈ 1.17 µM) | 0.00233 (≈ 0.00204 µM) | 0.06128 (≈ 0.0537 µM) | 12.778 (≈ 11.2 µM) | 16.882 (≈ 14.8 µM) | 0.0005 (≈ 0.000438 µM) | 1.091 (≈ 0.957 µM) | 0.2454 (≈ 0.215 µM) | – | IC50 [16]: 14.26 µg/mL (≈ 12.5 µM); IC50 [17]: 13.29 µg/mL (≈ 11.7 µM)
2 | CC[C@H](C)C[C@H](C)CCCCCCCCC(=O)N[C@H]1C[C@@H](O)[C@@H](NCCN)NC(=O)[C@@H]2[C@@H](O)CCN2C(=O)[C@H]([C@H](O)CCN)NC(=O)[C@H]([C@H](O)[C@@H](O)c2ccc(O)cc2)NC(=O)[C@@H]2C[C@@H](O)CN2C(=O)[C@H]([C@@H](C)O)NC1=O [CASPOFUNGIN] | 0.25 (≈ 0.229 µM) | 4 (≈ 3.66 µM) | 0.03 (≈ 0.0274 µM) | 8 (≈ 7.32 µM) | > 16 | 0.12 (≈ 0.11 µM) | 4 (≈ 3.66 µM) | 8 (≈ 7.32 µM) | 0.00233 (≈ 0.00213 µM) | 0.06128 (≈ 0.056 µM) | 12.778 (≈ 11.7 µM) | 16.882 (≈ 15.4 µM) | 0.0005 (≈ 0.000457 µM) | 1.091 (≈ 0.998 µM) | 0.2454 (≈ 0.224 µM) | 0.00192 (≈ 0.00176 µM) | MIC (Nakaseomyces glabratus [18]): ≥ 2 µg/mL; MIC (Candida tropicalis [19]): ≥ 2 µg/mL; Activity (Nakaseomyces glabratus [21]): 2.2%; Activity (Candida tropicalis [22]): 5.8%
3 | CCCCCOc1ccc(-c2cc(-c3ccc(C(=O)N[C@H]4C[C@@H](O)[C@@H](O)NC(=O)[C@@H]5[C@@H](O)[C@@H](C)CN5C(=O)[C@H]([C@H](O)CC(N)=O)NC(=O)[C@H]([C@H](O)[C@@H](O)c5ccc(O)c(OS(=O)(=O)O)c5)NC(=O)[C@@H]5C[C@@H](O)CN5C(=O)[C@H]([C@@H](C)O)NC4=O)cc3)no2)cc1 [MICAFUNGIN] (X1-[Orn(4R-OH,5R-OH)]T[Hyp][hTyr(3S-OH,4S-OH,3'-OSO3H)][Gln(3R-OH)][Pro(3S-OH,4S-Me)]; lactam 1-C) | 0.06 (≈ 0.0472 µM) | 1 (≈ 0.787 µM) | 0.03 (≈ 0.0236 µM) | 2 (≈ 1.57 µM) | > 16 | 0.03 (≈ 0.0236 µM) | 1 (≈ 0.787 µM) | 4 (≈ 3.15 µM) | 0.007545 (≈ 0.00594 µM) | 0.4059 (≈ 0.32 µM) | 15.144 (≈ 11.9 µM) | 11.422 (≈ 8.99 µM) | 0.0188 (≈ 0.0148 µM) | 1.435 (≈ 1.13 µM) | 1.088 (≈ 0.856 µM) | 0.00071 (≈ 0.000559 µM) | IC50 [23]: 0.4014 µg/mL (≈ 0.316 µM)
